Reference: ChEMBL document CHEMBL3112485, “7-Chloroquinolinotriazoles: synthesis by the azide-alkyne cycloaddition click chemistry, antimalarial activity, cytotoxicity and SAR studies” (Eur J Med Chem, 2014)

Legend:
Plasmodium falciparum = assay: Antimalarial activity against chloroquine-resistant and mefloquine-sensitive Plasmodium falciparum W2 infected in human erythrocytes after 48 hrs by HRP2-ELISA; type: functional, organism-based; settings: W2, 48 h
In short: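 Ring-stage cultures sorbitol-synchronized; RBC suspension at 0.05% parasitemia, 1.5% hematocrit in RPMI with 10% human plasma, exposed to serial compound concentrations 48 h. Background wells harvested at 24 h and subtracted. Freeze-thaw lysis, then anti-HRP2 sandwich ELISA with TMB, absorbance 450 nm. IC50 from sigmoidal dose-response versus drug-free and standard-drug controls; triplicate per concentration, experiments in duplicate.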

[1] = Selectivity index, ratio of CC50 for human HepG2 cells to IC50 for chloroquine-resistant and mefloquine-sensitive Plasmodium falciparum W2; type: functional
[2] = Cytotoxicity against human HepG2 cells after 24 hrs by MTT assay; type: cell-based

Q: For `COc1c(F)c(F)cc(C(=O)OCc2cn(-c3ccnc4cc(Cl)ccc34)nn2)c1F`, which IC50 (Plasmodium falciparum; read-out: IC50) is on record?
A: > 112 µM

Q: What about the “Ratio CC50/IC50” value [1] of the same molecule?
A: <20

Q: What about the CC50 at 24 h [2] of the same molecule?
A: > 2230 µM

Q: What does the source list for `CN(C)c1ccc(-c2cn(-c3ccnc4cc(Cl)ccc34)nn2)cc1`?
A: IC50 (Plasmodium falciparum; read-out: IC50): 40.3 µM; IC50 (Plasmodium falciparum; read-out: pIC50 (converted)): 39.8 µM; Ratio CC50/IC50 [1]: >71.1; CC50 at 24 h [2]: > 2860 µM

Q: Which IC50 (Plasmodium falciparum; read-out: IC50) does the source give for `Fc1ccc(-c2cn(-c3ccnc4cc(Cl)ccc34)nn2)cc1` here?
A: > 154 µM

Q: And the “Ratio CC50/IC50” value [1]?
A: <20

Q: What about the CC50 at 24 h [2] of the same molecule?
A: > 3090 µM

Q: Which IC50 (Plasmodium falciparum; read-out: IC50) does the source give for `Cc1ccc(-c2cn(-c3ccnc4cc(Cl)ccc34)nn2)cc1` here?
A: > 156 µM

Q: What about the “Ratio CC50/IC50” value [1] of the same molecule?
A: <2.2

Q: What about the CC50 at 24 h [2] of the same molecule?
A: 352 µM

Q: What does the source list for `Clc1ccc2c(-n3cc(-c4ccccc4)nn3)ccnc2c1`?
A: IC50 (Plasmodium falciparum; read-out: IC50): > 80 µM; Ratio CC50/IC50 [1]: <7.2; CC50 at 24 h [2]: 574 µM

Q: What does the source list for `OCCCc1cn(-c2ccnc3cc(Cl)ccc23)nn1`?
A: IC50 (Plasmodium falciparum; read-out: IC50): 9.6 µM; IC50 (Plasmodium falciparum; read-out: pIC50 (converted)): 10 µM; Ratio CC50/IC50 [1]: 15.7; CC50 at 24 h [2]: 151 µM

Q: Which IC50 (Plasmodium falciparum; read-out: IC50) does the source give for `CC(C)(O)c1cn(-c2ccnc3cc(Cl)ccc23)nn1` here?
A: 90.3 µM

Q: And the “Ratio CC50/IC50” value [1]?
A: 4.9

Q: And the CC50 at 24 h [2]?
A: 442 µM

Q: What does the source list for `Clc1ccc2c(-n3cc(C4CCCCC4)nn3)ccnc2c1`?
A: IC50 (Plasmodium falciparum; read-out: IC50): > 80 µM; Ratio CC50/IC50 [1]: <40; CC50 at 24 h [2]: > 3200 µM

Q: With `COc1ccc2cc(-c3cn(-c4ccnc5cc(Cl)ccc45)nn3)ccc2c1` as the molecule, how does the IC50 (Plasmodium falciparum; read-out: IC50) read?
A: > 129 µM

Q: And the “Ratio CC50/IC50” value [1]?
A: <20

Q: What about the CC50 at 24 h [2] of the same molecule?
A: > 2590 µM

Q: With `O=C(OCCCc1cn(-c2ccnc3cc(Cl)ccc23)nn1)c1ccccc1` as the molecule, how does the IC50 (Plasmodium falciparum; read-out: IC50) read?
A: > 128 µM

Q: What about the “Ratio CC50/IC50” value [1] of the same molecule?
A: <9.4

Q: And the CC50 at 24 h [2]?
A: 1200 µM

Q: What does the source list for `COc1ccc(C(=O)OCCCc2cn(-c3ccnc4cc(Cl)ccc34)nn2)cc1`?
A: IC50 (Plasmodium falciparum; read-out: IC50): > 113 µM; Ratio CC50/IC50 [1]: <3; CC50 at 24 h [2]: 347 µM

Q: With `CCc1ccc(C(=O)OCCCc2cn(-c3ccnc4cc(Cl)ccc34)nn2)cc1` as the molecule, how does the IC50 (Plasmodium falciparum; read-out: IC50) read?
A: > 119 µM

Q: What about the “Ratio CC50/IC50” value [1] of the same molecule?
A: <21.4

Q: What about the CC50 at 24 h [2] of the same molecule?
A: > 2550 µM

Q: What does the source list for `O=C(OCCCc1cn(-c2ccnc3cc(Cl)ccc23)nn1)c1ccc(C(F)(F)F)cc1`?
A: IC50 (Plasmodium falciparum; read-out: IC50): > 109 µM; Ratio CC50/IC50 [1]: <20; CC50 at 24 h [2]: > 2170 µM

Q: What does the source list for `CC(C)(C)c1ccc(C(=O)OCCCc2cn(-c3ccnc4cc(Cl)ccc34)nn2)cc1`?
A: IC50 (Plasmodium falciparum; read-out: IC50): > 112 µM; Ratio CC50/IC50 [1]: <20; CC50 at 24 h [2]: > 2230 µM

Q: With `Cc1ccc(C(=O)OCCCc2cn(-c3ccnc4cc(Cl)ccc34)nn2)cc1` as the molecule, how does the IC50 (Plasmodium falciparum; read-out: IC50) read?
A: > 123 µM

Q: What about the “Ratio CC50/IC50” value [1] of the same molecule?
A: <20

Q: And the CC50 at 24 h [2]?
A: > 2460 µM

Q: Which IC50 (Plasmodium falciparum; read-out: IC50) does the source give for `CCc1ccc(C(=O)OCc2cn(-c3ccnc4cc(Cl)ccc34)nn2)cc1` here?
A: > 128 µM

Q: What about the “Ratio CC50/IC50” value [1] of the same molecule?
A: <20

Q: What about the CC50 at 24 h [2] of the same molecule?
A: > 2550 µM

Q: Which IC50 (Plasmodium falciparum; read-out: IC50) does the source give for `CCc1ccccc1C(=O)OCc1cn(-c2ccnc3cc(Cl)ccc23)nn1` here?
A: > 128 µM

Q: What about the “Ratio CC50/IC50” value [1] of the same molecule?
A: <20

Q: What about the CC50 at 24 h [2] of the same molecule?
A: > 2550 µM

Q: What does the source list for `CC(C)(C)c1ccc(C(=O)OCc2cn(-c3ccnc4cc(Cl)ccc34)nn2)cc1`?
A: IC50 (Plasmodium falciparum; read-out: IC50): > 119 µM; Ratio CC50/IC50 [1]: <20; CC50 at 24 h [2]: > 2380 µM

Q: With `O=C(OCc1cn(-c2ccnc3cc(Cl)ccc23)nn1)c1ccccc1` as the molecule, how does the IC50 (Plasmodium falciparum; read-out: IC50) read?
A: > 137 µM

Q: What about the “Ratio CC50/IC50” value [1] of the same molecule?
A: <20

Q: And the CC50 at 24 h [2]?
A: > 2750 µM

Q: With `O=C(OCc1cn(-c2ccnc3cc(Cl)ccc23)nn1)c1ccc(C(F)(F)F)cc1` as the molecule, how does the IC50 (Plasmodium falciparum; read-out: IC50) read?
A: > 116 µM

Q: What about the “Ratio CC50/IC50” value [1] of the same molecule?
A: <9.2

Q: What about the CC50 at 24 h [2] of the same molecule?
A: 1070 µM

Q: Which results are given for `COc1ccc(C(=O)OCc2cn(-c3ccnc4cc(Cl)ccc34)nn2)cc1`?
A: IC50 (Plasmodium falciparum; read-out: IC50): > 127 µM; Ratio CC50/IC50 [1]: <2.4; CC50 at 24 h [2]: 303 µM

Q: For `O=C(OCc1cn(-c2ccnc3cc(Cl)ccc23)nn1)c1ccc(Cl)cc1`, which IC50 (Plasmodium falciparum; read-out: IC50) is on record?
A: 22.5 µM

Q: And the IC50 (Plasmodium falciparum; read-out: pIC50 (converted))?
A: 22.9 µM

Q: And the “Ratio CC50/IC50” value [1]?
A: 21.5

Q: What about the CC50 at 24 h [2] of the same molecule?
A: 484 µM

Q: What does the source list for `CCN(CC)Cc1cn(-c2ccnc3cc(Cl)ccc23)nn1`?
A: IC50 (Plasmodium falciparum; read-out: IC50): > 166 µM; Ratio CC50/IC50 [1]: <11.2; CC50 at 24 h [2]: 1850 µM

Q: With `CN(C)Cc1cn(-c2ccnc3cc(Cl)ccc23)nn1` as the molecule, how does the IC50 (Plasmodium falciparum; read-out: IC50) read?
A: 27.4 µM

Q: And the IC50 (Plasmodium falciparum; read-out: pIC50 (converted))?
A: 26.9 µM

Q: And the “Ratio CC50/IC50” value [1]?
A: 67.5

Q: And the CC50 at 24 h [2]?
A: 1850 µM

Q: What does the source list for `Clc1ccc2c(-n3cc(CN4CCOCC4)nn3)ccnc2c1`?
A: IC50 (Plasmodium falciparum; read-out: IC50): > 152 µM; Ratio CC50/IC50 [1]: <20; CC50 at 24 h [2]: > 3040 µM

Q: For `Clc1ccc2c(-n3cc(CN4CCCCC4)nn3)ccnc2c1`, which IC50 (Plasmodium falciparum; read-out: IC50) is on record?
A: > 153 µM

Q: And the “Ratio CC50/IC50” value [1]?
A: <7.2

Q: And the CC50 at 24 h [2]?
A: 1110 µM

Q: With `OC1CCN(Cc2cn(-c3ccnc4cc(Cl)ccc34)nn2)CC1` as the molecule, how does the IC50 (Plasmodium falciparum; read-out: IC50) read?
A: 40.9 µM

Q: And the IC50 (Plasmodium falciparum; read-out: pIC50 (converted))?
A: 40.7 µM

Q: And the “Ratio CC50/IC50” value [1]?
A: 22.7

Q: What about the CC50 at 24 h [2] of the same molecule?
A: 930 µM

Q: With `CCN(CC)CCCC(C)Nc1ccnc2cc(Cl)ccc12` (configuration not stated) [CHLOROQUINE] as the molecule, how does the CC50 at 24 h [2] read?
A: 810 µM
